Measured values as given in ChEMBL document CHEMBL3272149, “Synthesis and antibacterial activity of some derivatives of tolypomycinone. Relationship between structure and activity in ansamycins” (J Med Chem, 1977).
In brackets after ≈: the same amount, converted by molar mass.

Legend:
Format in all cases: functional
Escherichia coli = experiment: Antibacterial activity against Escherichia coli MC/35 assessed as inhibition of visible growth after 24 hrs by serial dilution method; details: MC/35, 24 h
Staphylococcus aureus = experiment: Antibacterial activity against Staphylococcus aureus 209 P(FDA) assessed as inhibition of visible growth after 24 hrs by serial dilution method
Klebsiella pneumoniae = experiment: Antibacterial activity against Klebsiella pneumoniae Ottaviani assessed as inhibition of visible growth after 24 hrs by serial dilution method
[1] = system: Salmonella enterica subsp. enterica serovar Paratyphi B; experiment: Antibacterial activity against Salmonella paratyphi B 0248 K assessed as inhibition of visible growth after 24 hrs by serial dilution method
Procedure, shortened: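 Broth tube serial dilution in Brain Heart Infusion medium; inoculum 10^6 cells/mL; incubation 24 h at 35 °C; MIC taken as the lowest antibiotic concentration that prevented visible growth.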

Row | SMILES | MIC (Escherichia coli) | MIC (Staphylococcus aureus) | MIC (Klebsiella pneumoniae) | MIC [1]
1 | CO[C@H]1/C=C/O[C@@]2(C)Oc3c(C)c(O)c4c(c3C2=O)C(=O)C(NCCc2ccccn2)=C(NC(=O)/C(C)=C\C(=O)[C@@H]2C[C@@H]2[C@H](O)[C@@H](C)[C@@H](O)[C@@H](C)[C@H](OC(C)=O)[C@@H]1C)C4=O | 6 mg/L (≈ 7.23 µM) | < 0.005 mg/L | 25 mg/L (≈ 30.1 µM) | 12 mg/L (≈ 14.5 µM)
2 | CO[C@H]1/C=C/O[C@@]2(C)Oc3c(C)c(O)c4c(c3C2=O)C(=O)C(NCc2cccnc2)=C(NC(=O)/C(C)=C\C(=O)[C@@H]2C[C@@H]2[C@H](O)[C@@H](C)[C@@H](O)[C@@H](C)[C@H](OC(C)=O)[C@@H]1C)C4=O | 6 mg/L (≈ 7.35 µM) | < 0.005 mg/L | 25 mg/L (≈ 30.6 µM) | 12 mg/L (≈ 14.7 µM)
3 | CNC1=C2NC(=O)C(C)(NC)CC(=O)[C@@H]3C[C@@H]3[C@H](O)[C@@H](C)[C@@H](O)[C@@H](C)[C@H](OC(C)=O)[C@H](C)[C@@H](OC)/C=C/O[C@@]3(C)Oc4c(C)c(O)c(c(c4C3=O)C1=O)C2=O (stereo partly drawn) | > 100 mg/L | 0.005 mg/L (≈ 0.00649 µM) | > 100 mg/L | 50 mg/L (≈ 64.9 µM)
4 | CO[C@H]1/C=C/O[C@@]2(C)Oc3c(C)c(O)c4c(c3C2=O)C(=O)C(NCCN2CCN(C)CC2)=C(NC(=O)/C(C)=C\C(=O)[C@@H]2C[C@@H]2[C@H](O)[C@@H](C)[C@@H](O)[C@@H](C)[C@H](OC(C)=O)[C@@H]1C)C4=O | 25 mg/L (≈ 29.4 µM) | 0.025 mg/L (≈ 0.0294 µM) | 12 mg/L (≈ 14.1 µM) | 6 mg/L (≈ 7.05 µM)
5 | CO[C@H]1/C=C/O[C@@]2(C)Oc3c(C)c(O)c4c(c3C2=O)C(=O)C(NCCNc2ccc([N+](=O)[O-])cn2)=C(NC(=O)/C(C)=C\C(=O)[C@@H]2C[C@@H]2[C@H](O)[C@@H](C)[C@@H](O)[C@@H](C)[C@H](OC(C)=O)[C@@H]1C)C4=O | > 50 mg/L | < 0.025 mg/L | > 50 mg/L | > 50 mg/L
6 | CO[C@H]1/C=C/O[C@@]2(C)Oc3c(C)c(O)c4c(c3C2=O)C(=O)C(NCc2ccc3c(c2)OCO3)=C(NC(=O)/C(C)=C\C(=O)[C@@H]2C[C@@H]2[C@H](O)[C@@H](C)[C@@H](O)[C@@H](C)[C@H](OC(C)=O)[C@@H]1C)C4=O | > 100 mg/L | < 0.005 mg/L | > 100 mg/L | 100 mg/L (≈ 116 µM)
7 | CO[C@H]1/C=C/O[C@@]2(C)Oc3c(C)c(O)c4c(c3C2=O)C(=O)C(NCCCN2CCC(=O)C2)=C(NC(=O)/C(C)=C\C(=O)[C@@H]2C[C@@H]2[C@H](O)[C@@H](C)[C@@H](O)[C@@H](C)[C@H](OC(C)=O)[C@@H]1C)C4=O | 50 mg/L (≈ 58.8 µM) | 0.005 mg/L (≈ 0.00588 µM) | – | 25 mg/L (≈ 29.4 µM)
8 | CNC1=C2NC(=O)C(C)CC(=O)[C@@H]3C[C@@H]3[C@H](O)[C@@H](C)[C@@H](O)[C@@H](C)[C@H](OC(C)=O)[C@H](C)[C@@H](OC)/C=C/O[C@@]3(C)Oc4c(C)c(O)c(c(c4C3=O)C1=O)C2=O (stereo partly drawn) | – | 0.5 mg/L (≈ 0.675 µM) | – | –
9 | CO[C@H]1/C=C/O[C@@]2(C)Oc3c(C)c(O)c4c(c3C2=O)C(=O)C=C(NC(=O)C(C)CC(=O)[C@@H]2C[C@@H]2[C@H](O)[C@@H](C)[C@@H](O)[C@@H](C)[C@H](OC(C)=O)[C@@H]1C)C4=O (stereo partly drawn) | – | 0.5 mg/L (≈ 0.702 µM) | – | –
10 | COC1/C=C/OC2(C)Oc3c(C)c(O)c4c(c3C2=O)C(=O)C=C(NC(=O)/C(C)=C\C(=O)C2CC2C(O)C(C)C(O)C(C)C(OC(C)=O)C1C)C4=O (stereo not drawn) [TOLYPOMYCINONE] | – | 0.5 mg/L (≈ 0.704 µM) | – | –
11 | CO[C@H]1/C=C/O[C@@]2(C)Oc3c(C)c(O)c4c(c3C2=O)C(=O)C(NCc2ccccc2)=C(NC(=O)C(C)(NCc2ccccc2)CC(=O)[C@@H]2C[C@@H]2[C@H](O)[C@@H](C)[C@@H](O)[C@@H](C)[C@H](OC(C)=O)[C@@H]1C)C4=O (stereo partly drawn) | – | 0.25 mg/L (≈ 0.271 µM) | – | –
12 | CO[C@H]1/C=C/O[C@@]2(C)Oc3c(C)c(O)c4c(c3C2=O)C(=O)C(NC2CCCCC2)=C(NC(=O)/C(C)=C\C(=O)[C@@H]2C[C@@H]2[C@H](O)[C@@H](C)[C@@H](O)[C@@H](C)[C@H](OC(C)=O)[C@@H]1C)C4=O | – | 0.25 mg/L (≈ 0.31 µM) | – | –
13 | CO[C@H]1/C=C/O[C@@]2(C)Oc3c(C)c(O)c4c(c3C2=O)C(=O)C(NCc2ccccc2)=C(NC(=O)/C(C)=C\C(=O)[C@@H]2C[C@@H]2[C@H](O)[C@@H](C)[C@@H](O)[C@@H](C)[C@H](OC(C)=O)[C@@H]1C)C4=O | – | < 0.005 mg/L | – | –
